In publication PMC9220501 (Chemico-Biological Interactions, 2022):

Tests used:
Type in all cases: cell-based
lung fibroblasts MRC-5 = assay: MTT cytotoxicity assay, normal MRC-5; details: Homo sapiens, MRC5, 72 h, read-out: IC50 MRC-5
[1] = tested on: chronic myelogenous leukemia K562 cells; assay: MTT cytotoxicity assay, K562; details: Homo sapiens, K562, 72 h, read-out: IC50 K562
malignant melanoma A375 = assay: MTT cytotoxicity assay, A375; details: Homo sapiens, A-375, 72 h, read-out: IC50 A375
Summary of the method: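 A375 cells were kept in RPMI 1640 with 10% FBS, 2 mM L-glutamine, 25 mM HEPES and penicillin-streptomycin at 37 °C and 5% CO2. Cells were seeded at 3000 per well and allowed to adhere for 20 h. They were treated for 72 h, and survival was read by MTT. IC50 is the mean ± SD of three independent experiments.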

[2] = tested on: cervical adenocarcinoma HeLa; assay: MTT cytotoxicity assay, HeLa; details: Homo sapiens, 72 h, read-out: IC50 HeLa
[3] = tested on: colon adenocarcinoma LS174; assay: MTT cytotoxicity assay, LS174; details: Homo sapiens, LS174, 72 h, read-out: IC50 LS174
lung carcinoma A549 = assay: MTT cytotoxicity assay, A549; details: Homo sapiens, A549, 72 h, read-out: IC50 A549

SMILES | IC50 (lung fibroblasts MRC-5) | IC50 [1] | IC50 (malignant melanoma A375) | IC50 [2] | IC50 [3] | IC50 (lung carcinoma A549)
COC(=O)C1=C(C)N(C)C(=S)NC1c1ccc(O)c(OC)c1 (centres unmarked) [4e, Methyl 1,2,3,4-tetrahydro-4-(4′-hydroxy-3′-methoxyphenyl)-1,6-dimethyl-2-thioxopyrimidine-5-carboxylate] | 114 ± 2.36 µM | 197 ± 0.54 µM | 176 ± 2.9 µM | 157 ± 6.52 µM | 196 ± 2.87 µM | 
COC(=O)C1=C(C)N(C)C(=S)NC1c1ccccc1 (centres unmarked) [4a, Methyl 1,2,3,4-tetrahydro-1,6-dimethyl-2-thioxo-4-phenylpyrimidine-5-carboxylate] | 92.97 ± 0.59 µM | 163 ± 4.62 µM | 123 ± 7.17 µM | 128 ± 15.4 µM | 170.5 ± 1.28 µM | 
COC(=O)C1=C(C)N(C)C(=S)NC1c1ccc([N+](=O)[O-])cc1 (centres unmarked) [4c, Methyl 4-(4′-nitrophenyl)-1,2,3,4-tetrahydro-1,6-dimethyl-2-thioxopyrimidine-5-carboxylate] | 88.9 ± 6.31 µM | 193 ± 3.75 µM | 158 ± 7.84 µM | 122 ± 12.8 µM | 185 ± 5.5 µM | 
COC(=O)C1=C(C)N(C)C(=S)NC1c1ccc(Cl)cc1 (centres unmarked) [4b, Methyl 4-(4′-chlorophenyl)-1,2,3,4-tetrahydro-1,6-dimethyl-2-thioxopyrimidine-5-carboxylate] | 28.2 ± 0.32 µM | 95.9 ± 1.85 µM | 102 ± 6.26 µM | 81.8 ± 9.57 µM | 153 ± 9.08 µM | 123 ± 6.05 µM
COC(=O)C1=C(C)N(C)C(=S)NC1c1ccc(C(=O)O)cc1 (centres unmarked) [4d, 4-(5-(methoxycarbonyl)-1,2,3,4-tetrahydro-1,6-dimethyl-2-thioxopyrimidin-4-yl)benzoic acid] | 169 ± 8.98 µM | 195 ± 7.62 µM | 199.6 ± 0.59 µM | 139 ± 7.64 µM | > 200 µM | 
